Data as given in ChEMBL document CHEMBL5120949, “Optimization of Covalent MKK7 Inhibitors via Crude Nanomole-Scale Libraries” (J Med Chem, 2022).
≈ marks a conversion by molar mass, not a printed value.

Experiments:
[1] = biological target: T1, Dual specificity mitogen-activated protein kinase kinase 7 (Homo sapiens) (UniProt O14733); assay: Binding affinity to N-terminal 6XHis-tagged recombinant MKK7 (117 to 423 residues) (unknown origin) assessed as protein labelling at 2 uM measured for 10 mins by LC/MS analysis relative to control
T1 sequence (whole entry): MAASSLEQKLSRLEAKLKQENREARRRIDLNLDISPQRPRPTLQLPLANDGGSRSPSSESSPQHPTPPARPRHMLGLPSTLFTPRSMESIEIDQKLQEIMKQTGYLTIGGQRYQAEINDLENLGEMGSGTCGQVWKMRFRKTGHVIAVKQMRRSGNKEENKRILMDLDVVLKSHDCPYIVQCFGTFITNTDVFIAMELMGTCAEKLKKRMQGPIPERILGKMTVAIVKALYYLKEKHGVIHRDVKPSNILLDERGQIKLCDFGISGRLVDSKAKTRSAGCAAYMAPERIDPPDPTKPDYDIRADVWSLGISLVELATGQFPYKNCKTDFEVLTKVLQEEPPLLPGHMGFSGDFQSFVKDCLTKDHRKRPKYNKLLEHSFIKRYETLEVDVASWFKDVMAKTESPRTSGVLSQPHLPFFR

[2] = biological target: T1, Dual specificity mitogen-activated protein kinase kinase 7 (Homo sapiens); assay: Inhibition of N-terminal 6XHis-tagged recombinant MKK7 (117 to 423 residues) in human U2OS cells assessed as reduction in JNK phosphorylation level at 13.8 uM incubated for 2 hrs by ICW detection method relative to control; assay type: cell-based
In short: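 U2OS cells plated on fibronectin-coated 384-well plates, 24 h. Crude CuAAC reaction mixtures diluted in PBS and given to cells at 13.89 μM final for 2 h. 0.2 M sorbitol added 40 min before fixation. Cells fixed, permeabilized and immunostained for phospho-JNK T183/Y185. The 800 nm signal was normalized to CellTag700 and compared with control wells.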

[3] = biological target: T2, Dual specificity mitogen-activated protein kinase kinase 7 (Homo sapiens, UniProt O14733); assay: Inhibition of N-terminal 6XHis-tagged recombinant MKK7 (117 to 423 residues) in human U2OS assessed as reduction in c-Jun phosphorylation level incubated for 80 mins by Western blot analysis; assay type: cell-based
T2 sequence (O14733 whole entry): T1 sequence (whole entry)
In short: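 U2OS cells in six-well plates, media changed, then exposed to compound in 0.1% DMSO for 80 min. Sorbitol added to 0.2 M for 40 min. Lysates (35 μg protein) run on western blot against p-c-Jun (Ser63), with GAPDH as loading control. Bands quantified and EC50 taken from a sigmoidal dose–response fit with top fixed at 1 and bottom at 0.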

[4] = Metabolic stability in human liver microsomes assessed as intrinsic clearance measured after 60 mins
[5] = Stability of the compound in human plasma assessed as parent compound remaining; assay type: ADME, cell-free
[6] = Apparent permeability across apical to basolateral side in human Caco2 cells; conditions: Caco-2
[7] = Kinetic solubility of compound

| SMILES | Activity [1] | inhibition [2] | also measured |
| --- | --- | --- | --- |
| C=CC(=O)Nc1cc(C(=O)NCc2cn([C@@H]3CCCC[C@H]3OC)nn2)cc(-c2n[nH]c3ccccc23)c1 (racemic) | > 70% | – | – |
| C=CC(=O)Nc1cc(C(=O)NCc2cn(-c3ccc(F)c(Cl)c3)nn2)cc(-c2n[nH]c3ccccc23)c1 | > 70% | – | – |
| C=CC(=O)N1CCC[C@@H](n2nc(-c3cn(CCc4ccccc4)nn3)c3c(N)ncnc32)C1 | > 70% | 65% | – |
| C=CC(=O)N1CCC[C@@H](n2nc(-c3cn(-c4ccc(Cl)cc4O)nn3)c3c(N)ncnc32)C1 | > 70% | 65% | – |
| C=CC(=O)N1CCC[C@@H](n2nc(-c3cn(-c4ccc(CO)c(F)c4)nn3)c3c(N)ncnc32)C1 | > 70% | 65% | – |
| C#Cc1nn([C@@H]2CCCN(C(=O)C=C)C2)c2ncnc(N)c12 | > 70% | 65% | – |
| C=CC(=O)N1CCC[C@@H](n2nc(-c3cn(-c4ccc(OC)cc4)nn3)c3c(N)ncnc32)C1 | > 70% | 65% | – |
| C=CC(=O)N1CCC[C@@H](n2nc(-c3cn(-c4cc(Br)ccc4O)nn3)c3c(N)ncnc32)C1 | > 70% | 65% | EC50 [3]: > 900 nM |
| C#CCNC(=O)c1cc(NC(=O)C=C)cc(-c2n[nH]c3ccccc23)c1 | 2% | – | – |
| C=CC(=O)N1CCC[C@@H](n2nc(-c3cn(CC(F)(F)c4ccc(Cl)cc4)nn3)c3c(N)ncnc32)C1 | > 70% | 65% | – |
| C=CC(=O)N1CCC[C@@H](n2nc(-c3cn(C[C@H](O)c4ccc(Br)cc4)nn3)c3c(N)ncnc32)C1 | > 70% | 65% | – |
| C=CC(=O)Nc1cc(C(=O)NCc2cn(-c3ccccc3C)nn2)cc(-c2n[nH]c3ccccc23)c1 | > 70% | – | EC50 [3]: < 3000 nM |
| C=CC(=O)N1CCC[C@@H](n2nc(-c3cn(-c4ccc(C(C)=O)cc4)nn3)c3c(N)ncnc32)C1 | – | 65% | microsomal CLint at 1 h [4]: 154 µL/min/mg; Stability [5]: 70%; Papp A→B [6]: 20 ×10⁻⁶ cm/s; solubility kinetic [7]: 8 µM (≈ 3.66 µg/mL) |
| C=CC(=O)N1CCC[C@@H](n2nc(-c3cn(CC(F)(F)c4ccccc4)nn3)c3c(N)ncnc32)C1 | – | 65% | – |
| C=CC(=O)N1CCC[C@@H](n2nc(-c3cn(-c4ccc(C(=O)OC)cc4)nn3)c3c(N)ncnc32)C1 | > 70% | 65% | – |
| C=CC(=O)Nc1cc(C(=O)NCc2cn(C3CCC3)nn2)cc(-c2n[nH]c3ccccc23)c1 | > 70% | – | – |
| C=CC(=O)N1CCC[C@@H](n2nc(-c3cn(-c4ccc(Br)cc4)nn3)c3c(N)ncnc32)C1 | > 70% | 65% | – |
